Experimental data taken from ChEMBL document CHEMBL1629441, “Synthesis, in vitro and in vivo biological evaluation, and comprehensive understanding of structure-activity relationships of dipeptidyl boronic acid proteasome inhibitors constructed from β-amino acids” (J Med Chem, 2010).

test: Inhibition of human 20S proteasome chymotrypsin-like activity by fluorimetric assay; conditions: not given; call rule not given here
Summary of the method: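 Human 20S proteasome preincubated with test compound, then Suc-Leu-Leu-Val-Tyr-AMC hydrolysis monitored 1 h at 37 °C by fluorescence (excitation 360 nm, 465 nm). Buffer pH 7.5: 20 mM Tris, 1 mM DTT, 10% glycerol, 0.02% (w/v) SDS; DMSO 3% (v/v) final. IC50 from five concentrations, each in duplicate; bortezomib standard.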

IC50 | SMILES
Not Active | CC(C)C[C@H](NC(=O)CC(NC(=O)c1cccnc1)c1cccc(F)c1)B(O)O (stereo not given in full)
Not Active | CC(C)C[C@H](NC(=O)CC(NC(=O)c1cccnc1)c1ccccc1Cl)B(O)O (stereo not given in full)
Not Active | CC(C)C[C@H](NC(=O)CC(NC(=O)c1cccnc1)c1ccccc1[N+](=O)[O-])B(O)O (stereo not given in full)
Not Active | CC(=O)NC(CC(=O)N[C@@H](CC(C)C)B(O)O)c1cccc(F)c1 (stereo not given in full)

The next lines start with the compound.

SMILES | IC50
CC(C)C[C@H](NC(=O)CC(NC(=O)C(=O)OC(C)(C)C)c1cccc(Cl)c1)B(O)O (stereo not given in full) | Not Active
CC(C)C[C@H](NC(=O)CC(NC(=O)C(=O)OC(C)(C)C)c1cccc(F)c1)B(O)O (stereo not given in full) | Not Active
COc1cccc(C(CC(=O)N[C@@H](CC(C)C)B(O)O)NC(=O)C(=O)OC(C)(C)C)c1 (stereo not given in full) | Not Active
CC(C)C[C@H](NC(=O)CC(NC(=O)c1ccccc1)c1ccccc1[N+](=O)[O-])B(O)O (stereo not given in full) | Not Active
Cc1ccccc1C[C@H](NC(=O)CC(NC(=O)c1ccccc1)c1cccc(F)c1)B(O)O (stereo not given in full) | Not Active
O=C(CC(NC(=O)c1ccccc1)c1cccc(F)c1)N[C@@H](CC1CCCCC1)B(O)O (stereo not given in full) | Not Active
Cc1ccccc1C[C@H](NC(=O)CC(NC(=O)c1ccccc1)c1cccc(Cl)c1)B(O)O (stereo not given in full) | Not Active
Cc1cccc(C[C@H](NC(=O)CC(NC(=O)c2ccccc2)c2cccc(Cl)c2)B(O)O)c1 (stereo not given in full) | Not Active
O=C(CC(NC(=O)c1ccccc1)c1cccc(Cl)c1)N[C@@H](Cc1cccc(F)c1)B(O)O (stereo not given in full) | Not Active
O=C(CC(NC(=O)c1ccccc1)c1cccc(Cl)c1)N[C@@H](CC1CCCCC1)B(O)O (stereo not given in full) | Not Active
O=C(CC(NC(=O)c1cccnc1)c1cccc(Cl)c1)N[C@@H](CC1CCCCC1)B(O)O (stereo not given in full) | Not Active
COc1cccc(C(CC(=O)N[C@@H](Cc2ccccc2C)B(O)O)NC(=O)c2cccnc2)c1 (stereo not given in full) | Not Active
CC(=O)NC(CC(=O)N[C@@H](CC(C)C)B(O)O)c1cccc(Cl)c1 (stereo not given in full) | Not Active
COc1cccc(C(CC(=O)N[C@@H](CC(C)C)B(O)O)NC(C)=O)c1 (stereo not given in full) | Not Active

same assay, conditions: read-out: IC50

IC50 [µM] | SMILES
0.269 | CC(C)C[C@H](NC(=O)CC(NC(=O)c1cnccn1)c1cccc(F)c1)B(O)O (stereo not given in full)
0.019 | CC(C)C[C@H](NC(=O)CC(NC(=O)c1ccccc1)c1cccc(F)c1)B(O)O (stereo not given in full)
0.0501 | Cc1cccc(C(CC(=O)N[C@@H](CC(C)C)B(O)O)NC(=O)c2ccccc2)c1 (stereo not given in full)
1.1 | CC(C)C[C@H](NC(=O)CC(NC(=O)c1cccnc1)c1ccccc1F)B(O)O (stereo not given in full)
0.59 | CC(C)C[C@H](NC(=O)CC(NC(=O)c1cccnc1)c1ccc(F)cc1)B(O)O (stereo not given in full)
0.0229 | CC(C)C[C@H](NC(=O)CC(NC(=O)c1cccnc1)c1cccc(Cl)c1)B(O)O (stereo not given in full)
0.087 | COc1ccccc1C(CC(=O)N[C@@H](CC(C)C)B(O)O)NC(=O)c1cccnc1 (stereo not given in full)

The remaining lines, values behind:

SMILES | IC50 [µM]
CC(C)C[C@H](NC(=O)CC(NC(=O)C1CCCCC1)c1cccc(F)c1)B(O)O (stereo not given in full) | 0.0331
CC(C)C[C@H](NC(=O)CC(NC(=O)c1ccccc1)c1ccccc1F)B(O)O (stereo not given in full) | 0.0389
CC(C)C[C@H](NC(=O)CC(NC(=O)c1ccccc1)c1ccc(F)cc1)B(O)O (stereo not given in full) | 0.0346
CC(C)C[C@H](NC(=O)CC(NC(=O)c1ccccc1)c1ccccc1Cl)B(O)O (stereo not given in full) | 0.0891
CC(C)C[C@H](NC(=O)CC(NC(=O)c1ccccc1)c1cccc(Cl)c1)B(O)O (stereo not given in full) | 0.0165
COc1ccccc1C(CC(=O)N[C@@H](CC(C)C)B(O)O)NC(=O)c1ccccc1 (stereo not given in full) | 0.224
COc1cccc(C(CC(=O)N[C@@H](CC(C)C)B(O)O)NC(=O)c2ccccc2)c1 (stereo not given in full) | 0.0467
CC(C)C[C@H](NC(=O)CC(NC(=O)c1ccccc1)c1cccc([N+](=O)[O-])c1)B(O)O (stereo not given in full) | 0.0426
CC(C)C[C@H](NC(=O)CC(NC(=O)c1ccccc1)c1ccc([N+](=O)[O-])cc1)B(O)O (stereo not given in full) | 0.0354
Cc1ccccc1C(CC(=O)N[C@@H](CC(C)C)B(O)O)NC(=O)c1ccccc1 (stereo not given in full) | 1.25
